We go through 14 compounds from ChEMBL document CHEMBL3414542, “Design and synthesis of celastrol derivatives as anticancer agents” (Eur J Med Chem, 2015).

A short description of data set [1]: Anticancer activity against human SGC7901 cells assessed as cell survival after 48 hrs by MTT assay. The data set is classed as functional, cell-based. Particulars: SGC-7901, 48 h. The gist of the method: (§1)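 MTT colorimetric assay. MTT was added (4 h, 37 °C), followed by DMSO, and absorbance was read at 570 nm. IC50 is the concentration giving 50% cell survival. Values are the mean ± SD of three independent experiments in triplicate.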

The nature of data set [2]: Anticancer activity against human SMMC7721 cells assessed as cell survival after 48 hrs by MTT assay. The class given is functional, cell-based. To be noted: SMMC-7721, 48 h. The gist of the method: as §1
Data set [3] deals with MGC-803. In words: Anticancer activity against human MGC803 cells assessed as cell survival after 48 hrs by MTT assay. The data set is classed as functional, cell-based. Particulars: MGC-803, 48 h. An outline of the steps:
as §1

Data set [4] has as its system HepG2. In words: Anticancer activity against human HepG2 cells assessed as cell survival after 48 hrs by MTT assay. To be noted: HepG2, 48 h. The data set is classed as functional, cell-based. An outline of the steps:
as §1

In data set [5] the target is Telomerase reverse transcriptase (Homo sapiens, UniProt O14746). The data set is described as follows: Inhibition of telomerase in human MGC803 cell extracts after 24 hrs by TRAP-PCR-ELISA. Details: species or system MGC-803. An outline of the steps: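 MGC-803 cells were grown in DMEM with 10% FBS, streptomycin and penicillin at 37 °C, 5% CO2, and 5 × 10^4 cells were seeded and allowed to adhere. Cells were exposed to staurosporine and test agents (60 to 0.0821 […] series) for 24 h, then scraped, washed, lysed in RIPA buffer on ice for 30 min, and spun at 12,000 g for 20 min at 4 °C. Extract (2 µL) was run in a TRAP-PCR-ELISA with anti-DIG peroxidase detection and read at 490 nm. Values are mean ± SD.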
Chain of Telomerase reverse transcriptase (O14746 whole entry): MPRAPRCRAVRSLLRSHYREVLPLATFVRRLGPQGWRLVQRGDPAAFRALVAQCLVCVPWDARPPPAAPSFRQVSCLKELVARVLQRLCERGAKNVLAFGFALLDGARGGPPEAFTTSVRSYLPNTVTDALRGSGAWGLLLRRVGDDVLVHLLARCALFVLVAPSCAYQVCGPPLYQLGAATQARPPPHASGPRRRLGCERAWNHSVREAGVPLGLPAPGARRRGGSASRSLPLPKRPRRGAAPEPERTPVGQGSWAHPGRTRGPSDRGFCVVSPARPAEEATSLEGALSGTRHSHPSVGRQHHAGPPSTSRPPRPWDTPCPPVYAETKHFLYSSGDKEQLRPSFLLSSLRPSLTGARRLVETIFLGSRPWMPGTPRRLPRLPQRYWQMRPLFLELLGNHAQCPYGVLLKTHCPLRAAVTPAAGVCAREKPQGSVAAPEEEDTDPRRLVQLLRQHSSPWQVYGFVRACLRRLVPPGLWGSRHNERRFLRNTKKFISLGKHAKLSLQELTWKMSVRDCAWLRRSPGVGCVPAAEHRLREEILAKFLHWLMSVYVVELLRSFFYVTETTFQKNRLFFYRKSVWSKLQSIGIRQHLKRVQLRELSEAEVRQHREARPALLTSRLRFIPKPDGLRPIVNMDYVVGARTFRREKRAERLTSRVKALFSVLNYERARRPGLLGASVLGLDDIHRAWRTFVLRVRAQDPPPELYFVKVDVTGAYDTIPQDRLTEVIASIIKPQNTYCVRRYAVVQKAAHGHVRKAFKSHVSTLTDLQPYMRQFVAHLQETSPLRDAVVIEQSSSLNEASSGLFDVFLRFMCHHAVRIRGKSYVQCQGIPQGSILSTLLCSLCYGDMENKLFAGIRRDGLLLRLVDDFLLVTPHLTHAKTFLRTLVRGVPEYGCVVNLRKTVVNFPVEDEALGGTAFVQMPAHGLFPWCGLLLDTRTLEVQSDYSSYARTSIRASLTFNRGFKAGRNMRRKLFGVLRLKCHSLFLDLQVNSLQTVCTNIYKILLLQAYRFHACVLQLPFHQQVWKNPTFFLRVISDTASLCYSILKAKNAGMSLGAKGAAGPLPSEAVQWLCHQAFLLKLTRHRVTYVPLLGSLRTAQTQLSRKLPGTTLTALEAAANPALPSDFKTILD

Data set [6] can be described thus: Octanol-water partition coefficient, log P of the compound by shake-flask method. The class given is physicochemical. The gist of the method: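 Shake-flask method: the solute was dissolved in octanol and water and its concentration in each phase was measured by HPLC. Log P is the logarithm of the octanol/aqueous concentration ratio.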
The test system of data set [7] is MGC-803. In words: Ratio of celastrol IC50 to compound IC50 for human MGC803 cells assessed as cell survival after 48 hrs by MTT assay. The class given is functional.
Data set [8] deals with HepG2. In words: Ratio of celastrol IC50 to compound IC50 for human HepG2 cells assessed as cell survival after 48 hrs by MTT assay. The data set is classed as functional.
The subject of data set [9] is SMMC-7721. In words: Induction of apoptosis in human SMMC7721 cells assessed as necrotic cells at 0.5 uM after 48 hrs by annexin V/PI staining based flow cytometry (reference value: 0%). The class given is functional.
For data set [10], the system named is SMMC-7721. The data set is described as follows: Induction of apoptosis in human SMMC7721 cells assessed […] cells at 0.5 uM after 48 hrs by annexin V/PI staining based flow cytometry (reference value: 0.434%). The class given is functional. To be noted: SMMC-7721, 48 h, read-out: Activity.
Data set [11] concerns SMMC-7721. The data set is described as follows: Induction of apoptosis in human SMMC7721 cells assessed as non-viable cells at 0.5 uM after 48 hrs by annexin V/PI staining based flow cytometry (reference value: 1.56%). The class given is functional.
In data set [12] the test system is SMMC-7721. In words: Induction of apoptosis in human SMMC7721 cells assessed as normal cells at 0.5 uM after 48 hrs by annexin V/PI staining based flow cytometry (reference value: 98%). The class given is functional.

On to `CC1=C(O)C(=O)C=C2C1=CC=C1[C@@]2(C)CC[C@@]2(C)[C@@H]3C[C@](C)(C(=O)N(C)C)CC[C@]3(C)CC[C@]12C`, for which the IC50 in data set [1] is 10.5 µM; in data set [2], 20 µM; with MGC-803 [3], 6.3 µM; in the data set with HepG2 [4], 11.2 µM; in [5] it was 21 µM. This compound also registered a log partition coefficient (logP) in data set [6] of 4.2.
`CC1=C(O)C(=O)C=C2C1=CC=C1[C@@]2(C)CC[C@@]2(C)[C@@H]3C[C@](C)(C(=O)NCC(C)O)CC[C@]3(C)CC[C@]12C` (stereo partly specified): the IC50 in data set [1] turned out to be 0.1 µM; in data set [2], 0.61 µM; in the data set with MGC-803 [3] it was 1.22 µM; in the data set with HepG2 [4] it was 0.28 µM; in [5] it was 0.34 µM. Also, in data set [6], the log partition coefficient (logP) is 3.49. Moreover, the “Ratio IC50” value is reported as 1.3 in the data set with MGC-803 [7] and 14.3 in the data set on HepG2 [8].
Take `CC1=C(O)C(=O)C=C2C1=CC=C1[C@@]2(C)CC[C@@]2(C)[C@@H]3C[C@](C)(C(=O)O)CC[C@]3(C)CC[C@]12C` [CELASTROL]: the 50% inhibitory concentration (IC50) in data set [1] was determined as 0.15 µM; in data set [2], 0.58 µM; in the data set on MGC-803 [3] it was 1.55 µM; in the data set with HepG2 [4], 4.01 µM; in data set [5], 0.78 µM. For the same compound, the logP in data set [6] stood at 4.38.
In the case of `COc1cccc2c1C(=O)c1c(O)c3c(c(O)c1C2=O)C[C@@](O)(C(=O)CO)C[C@@H]3O[C@H]1C[C@H](N)[C@H](O)[C@H](C)O1` [DOXORUBICIN], the IC50 in data set [1] came to 1.45 µM; in [2], 1.22 µM; in the data set on MGC-803 [3], 1.19 µM; in the data set with HepG2 [4], 0.87 µM.
`CCCCNC(=O)[C@]1(C)CC[C@]2(C)CC[C@]3(C)C4=CC=C5C(=CC(=O)C(O)=C5C)[C@]4(C)CC[C@@]3(C)[C@@H]2C1`: the IC50 in [1] came out at 4.9 µM; in data set [2], 6.88 µM; in the data set with MGC-803 [3], 3.55 µM; in the data set with HepG2 [4], 3.07 µM.
As for `CC1=C(O)C(=O)C=C2C1=CC=C1[C@@]2(C)CC[C@@]2(C)[C@@H]3C[C@](C)(C(=O)NCCO)CC[C@]3(C)CC[C@]12C`, the IC50 in [1] stood at 0.16 µM; in [2] it was 0.3 µM; in the data set on MGC-803 [3], 0.39 µM; in the data set with HepG2 [4], 0.61 µM; in data set [5], 0.11 µM. For the same compound, the lipophilicity (logP) in data set [6] stood at 3.44. The values for the Activity in the data set on SMMC-7721 [9], in the data set with SMMC-7721 [11] and in the data set on SMMC-7721 [12] were 1.24%, 48% and 37.6%, respectively. Moreover, the viability at 0.5 µM with SMMC-7721 [10] turned out to be 13.2%. Besides, the “Ratio IC50” value is 4 in the data set on MGC-803 [7] and 6.6 in the data set on HepG2 [8].
On to `CC1=C(O)C(=O)C=C2C1=CC=C1[C@@]2(C)CC[C@@]2(C)[C@@H]3C[C@](C)(C(=O)N4CCN(CCN5CCOCC5)CC4)CC[C@]3(C)CC[C@]12C`, for which the half-maximal inhibitory concentration (IC50) came out at 8.1 µM in data set [1]; 12.3 µM in [2]; 13.4 µM with MGC-803 [3]; 16.4 µM in the data set on HepG2 [4]; 15.2 µM in data set [5]. This compound also gave a logP in data set [6] of 3.5.
Consider `O=c1[nH]cc(F)c(=O)[nH]1` [FLUOROURACIL], for which the IC50 in data set [1] was 6.12 µM; in data set [2], 4.87 µM; in the data set on MGC-803 [3] it was 3.58 µM; in the data set on HepG2 [4], 5.86 µM.
The compound `C/C(=C\C(=O)Nc1ccccc1C(=O)O)c1ccc2ccccc2c1` displayed an IC50 in data set [5] of 0.41 µM.
Take `CC1=C(O)C(=O)C=C2C1=CC=C1[C@@]2(C)CC[C@@]2(C)[C@@H]3C[C@](C)(C(=O)N4CCN(CCO)CC4)CC[C@]3(C)CC[C@]12C`: the IC50 in data set [1] is 3.81 µM; in [2] it was 1.84 µM; with MGC-803 [3] it was 10.3 µM; with HepG2 [4], 8.7 µM; in data set [5], 2.01 µM. Moreover, the logP in data set [6] was determined as 3.44.
For the compound `CNC(=O)[C@]1(C)CC[C@]2(C)CC[C@]3(C)C4=CC=C5C(=CC(=O)C(O)=C5C)[C@]4(C)CC[C@@]3(C)[C@@H]2C1`, the IC50 in data set [1] is 9.38 µM; in [2], 7.62 µM; in the data set with MGC-803 [3] it was 24.1 µM; in the data set on HepG2 [4] it was 10.6 µM; in data set [5], 15.1 µM. The logP in data set [6] stood at 3.96.
Consider `CC1=C(O)C(=O)C=C2C1=CC=C1[C@@]2(C)CC[C@@]2(C)[C@@H]3C[C@](C)(C(=O)N4CCOCC4)CC[C@]3(C)CC[C@]12C`, for which the half-maximal inhibitory concentration (IC50) in data set [1] was 8.74 µM; in data set [2], 10.7 µM; with MGC-803 [3], 30.7 µM; in the data set on HepG2 [4], 22.7 µM; in data set [5], 8.01 µM. Further, the logP in [6] was 3.8.
As for `CCOC(=O)[C@]1(C)CC[C@]2(C)CC[C@]3(C)C4=CC=C5C(=CC(=O)C(O)=C5C)[C@]4(C)CC[C@@]3(C)[C@@H]2C1`, the IC50 in data set [1] stood at 11.5 µM; in data set [2], 9.28 µM; in the data set on MGC-803 [3], 12 µM; in the data set on HepG2 [4], 15.2 µM; in data set [5], 18.6 µM. In addition, in [6], the log partition coefficient (logP) was determined as 4.98.
On to `CC1=C(O)C(=O)C=C2C1=CC=C1[C@@]2(C)CC[C@@]2(C)[C@@H]3C[C@](C)(C(=O)N4CCN(CCN(C)C)CC4)CC[C@]3(C)CC[C@]12C`, for which the IC50 turned out to be 1.33 µM in data set [1]; 2.58 µM in data set [2]; 1 µM in the data set with MGC-803 [3]; 5.21 µM in the data set with HepG2 [4]; 1.41 µM in data set [5]. In data set [6], the logP was found to be 3.95.
